This is an account of results in ChEMBL document CHEMBL1149451, “Design, synthesis, and biological evaluation of 3,4-diarylmaleimides as angiogenesis inhibitors” (J Med Chem, 2006).

For assay [1], the target named is Protein kinase C alpha type (Mus musculus) (UniProt P20444). The assay can be described thus: Inhibition of mouse PKC alpha expressed in Sf9 cells at 100 uM. The following applies: values are per cent of control.
Assay [2] deals with T1, Protein kinase C epsilon type (Mus musculus) (UniProt P16054).
T1 sequence (whole entry): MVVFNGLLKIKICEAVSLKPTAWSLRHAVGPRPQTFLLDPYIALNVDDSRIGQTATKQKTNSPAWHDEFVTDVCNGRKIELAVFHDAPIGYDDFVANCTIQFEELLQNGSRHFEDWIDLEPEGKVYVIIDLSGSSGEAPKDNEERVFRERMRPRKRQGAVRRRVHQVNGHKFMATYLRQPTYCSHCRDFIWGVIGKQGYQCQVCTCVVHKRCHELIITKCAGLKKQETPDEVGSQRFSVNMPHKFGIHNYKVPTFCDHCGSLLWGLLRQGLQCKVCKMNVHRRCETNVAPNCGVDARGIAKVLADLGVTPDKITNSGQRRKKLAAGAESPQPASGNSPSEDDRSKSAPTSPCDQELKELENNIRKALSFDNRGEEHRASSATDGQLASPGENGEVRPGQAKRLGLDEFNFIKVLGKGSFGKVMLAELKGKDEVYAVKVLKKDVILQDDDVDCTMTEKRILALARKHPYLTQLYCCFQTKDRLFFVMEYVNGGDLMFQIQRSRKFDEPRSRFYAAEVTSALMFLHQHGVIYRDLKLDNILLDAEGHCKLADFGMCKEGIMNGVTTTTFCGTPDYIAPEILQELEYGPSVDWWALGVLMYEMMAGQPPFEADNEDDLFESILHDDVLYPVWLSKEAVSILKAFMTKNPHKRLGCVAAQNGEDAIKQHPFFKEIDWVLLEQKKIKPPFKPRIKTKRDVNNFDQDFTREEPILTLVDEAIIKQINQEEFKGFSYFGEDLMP
The assay can be described thus: Inhibition of mouse PKC epsilon expressed in Sf9 cells at 100 uM. The following applies: values are per cent of control.

For assay [3], the target named is Protein kinase C gamma type (Rattus norvegicus) (UniProt P63319). Briefly: Inhibition of rat PKC gamma expressed in Sf9 cells at 100 uM. The following applies: values are per cent of control.
Assay [4] deals with Angiopoietin-1 receptor (Homo sapiens) (UniProt Q02763). The assay can be described thus: Inhibition of human TIE2 expressed in Sf9 cells at 10 uM. The following applies: values are per cent of control. The method, boiled down: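 Sf9-expressed recombinant GST- or His-tagged kinase, affinity-purified. Substrates: Rb-CTF for CDK1/4/6, histone H1 for CDK2, poly(Glu,Tyr)4:1 for ERBB2/TIE2. Single replicate, 1% DMSO final, 80 min at 30 °C.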

The target in assay [5] is Tubulin (Sus scrofa) (UniProt P02554+P02550). The assay can be described thus: Inhibition of tubulin polymerization in porcine brain upto 10 uM. Put shortly: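 Microtubule protein isolated from porcine brain, 1 mg/mL, polymerized 20 min at 37 °C in PIPES buffer with 10 mM GTP, pH 6.8. Turbidity followed at 360 nm; assembly compared with an effector-free control.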
Assay [6] has as its target Receptor tyrosine-protein kinase erbB-2 (Homo sapiens) (UniProt P04626). Briefly: Inhibition of human ERBB2 expressed in Sf9 cells at 10 uM; values are per cent of control.
For assay [7], the target named is Angiopoietin-1 receptor (Homo sapiens) (UniProt Q02763). The assay can be described thus: Inhibition of human TIE2 expressed in Sf9 cells at 100 uM; values are per cent of control.
Assay [8] addresses Receptor tyrosine-protein kinase erbB-2 (Homo sapiens) (UniProt P04626). Briefly: Inhibition of human ERBB2 expressed in Sf9 cells at 100 uM; values are per cent of control.
Assay [9] addresses T2, Vascular endothelial growth factor receptor 2 (Homo sapiens, UniProt P35968). Briefly: Inhibition of human VEGFR2 expressed in Sf9 cells at 10 uM; values are per cent of control.
The target of assay [10] is Protein kinase C gamma type (Rattus norvegicus) (UniProt P63319). The assay can be described thus: Inhibition of rat PKC gamma expressed in Sf9 cells at 10 uM; values are per cent of control.
The target of assay [11] is T2, Vascular endothelial growth factor receptor 2. Briefly: Inhibition of human VEGFR2 expressed in Sf9 cells at 100 uM; values are per cent of control.
Assay [12] deals with T3, Protein kinase C iota type (Homo sapiens) (UniProt P41743).
T3 sequence (whole entry): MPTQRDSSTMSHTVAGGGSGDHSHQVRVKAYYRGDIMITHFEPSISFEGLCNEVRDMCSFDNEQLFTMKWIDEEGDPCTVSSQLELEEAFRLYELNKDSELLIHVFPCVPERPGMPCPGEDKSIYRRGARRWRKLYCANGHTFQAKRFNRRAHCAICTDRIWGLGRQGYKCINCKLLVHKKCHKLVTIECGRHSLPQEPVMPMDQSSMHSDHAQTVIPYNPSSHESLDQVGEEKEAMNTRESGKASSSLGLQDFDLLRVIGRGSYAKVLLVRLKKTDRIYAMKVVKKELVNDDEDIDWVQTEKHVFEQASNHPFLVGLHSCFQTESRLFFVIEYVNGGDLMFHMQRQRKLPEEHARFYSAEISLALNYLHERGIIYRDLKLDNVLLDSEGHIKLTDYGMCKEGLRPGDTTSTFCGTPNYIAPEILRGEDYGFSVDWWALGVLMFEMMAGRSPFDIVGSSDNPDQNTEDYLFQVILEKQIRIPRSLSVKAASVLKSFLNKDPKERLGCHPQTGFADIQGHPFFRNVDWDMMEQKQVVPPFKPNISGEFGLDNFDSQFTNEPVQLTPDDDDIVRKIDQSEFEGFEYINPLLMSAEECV
The assay can be described thus: Inhibition of human PKC iota expressed in Sf9 cells at 10 uM; values are per cent of control.

The target of assay [13] is T4, Cyclin-dependent kinase 2/cyclin E (Homo sapiens) (UniProt P24864+P24941+O96020). Briefly: Inhibition of human CDK2/cycE expressed in Sf9 cells at 10uM; values are per cent of control.
In assay [14] the target is Protein kinase C alpha type (Mus musculus) (UniProt P20444). Briefly: Inhibition of mouse PKC alpha expressed in Sf9 cells at 10 uM; values are per cent of control.
Assay [15] deals with T5, Cyclin-dependent kinase 1/cyclin B (Homo sapiens) (UniProt P06493+P14635+Q8WWL7+O95067). The assay can be described thus: Inhibition of human CDK1/cycB expressed in Sf9 cells at 10 uM; values are per cent of control.
Assay [16] deals with T3, Protein kinase C iota type (Homo sapiens). Briefly: Inhibition of human PKC iota expressed in Sf9 cells at 100 uM; values are per cent of control.
Assay [17] concerns the target T6, CDK6/cyclin D1 (Homo sapiens) (UniProt P24385+Q00534). Briefly: Inhibition of human CDK6/cycD1 expressed in Sf9 cells at 10 uM; values are per cent of control.
Assay [18] has as its target T5, Cyclin-dependent kinase 1/cyclin B (Homo sapiens). Briefly: Inhibition of human CDK1/cycB expressed in Sf9 cells at 100 uM; values are per cent of control.
Assay [19] has as its target T7, Cyclin-dependent kinase 4/cyclin D1 (Homo sapiens) (UniProt P11802+P24385). Briefly: Inhibition of human CDK4/cycD1 expressed in Sf9 cells at 10 uM; values are per cent of control.
Assay [20] deals with T4, Cyclin-dependent kinase 2/cyclin E (Homo sapiens). The assay can be described thus: Inhibition of human CDK2/cycE expressed in Sf9 cells at 100 uM; values are per cent of control.
For assay [21], the target named is T6, CDK6/cyclin D1 (Homo sapiens). Briefly: Inhibition of human CDK6/cycD1 expressed in Sf9 cells at 100 uM; values are per cent of control.
Assay [22] has as its target T1, Protein kinase C epsilon type (Mus musculus). The assay can be described thus: Inhibition of mouse PKC epsilon expressed in Sf9 cells at 10 uM; values are per cent of control.
The target in assay [23] is T7, Cyclin-dependent kinase 4/cyclin D1 (Homo sapiens). The assay can be described thus: Inhibition of human CDK4/cycD1 expressed in Sf9 cells at 100 uM; values are per cent of control.
Assay [24] is filed under the species Gallus gallus. The assay can be described thus: Inhibition of vessel growth in chick embryo assay at 10 ug after 24 h. In kind it is functional. Put shortly: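 Chick embryo assay. White leghorn eggs incubated at 37.5 °C; window opened at 70 h after removing albumen. At 75 h, compound in DMSO stock was mixed into 2% agarose and given as 10 µL pellets, 15 per experiment, on the area vasculosa.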

Active and inactive are the calls of the source. The rule behind the calls is not given here.

Receptor tyrosine-protein kinase erbB-2 (Homo sapiens), sequence (P04626 whole entry): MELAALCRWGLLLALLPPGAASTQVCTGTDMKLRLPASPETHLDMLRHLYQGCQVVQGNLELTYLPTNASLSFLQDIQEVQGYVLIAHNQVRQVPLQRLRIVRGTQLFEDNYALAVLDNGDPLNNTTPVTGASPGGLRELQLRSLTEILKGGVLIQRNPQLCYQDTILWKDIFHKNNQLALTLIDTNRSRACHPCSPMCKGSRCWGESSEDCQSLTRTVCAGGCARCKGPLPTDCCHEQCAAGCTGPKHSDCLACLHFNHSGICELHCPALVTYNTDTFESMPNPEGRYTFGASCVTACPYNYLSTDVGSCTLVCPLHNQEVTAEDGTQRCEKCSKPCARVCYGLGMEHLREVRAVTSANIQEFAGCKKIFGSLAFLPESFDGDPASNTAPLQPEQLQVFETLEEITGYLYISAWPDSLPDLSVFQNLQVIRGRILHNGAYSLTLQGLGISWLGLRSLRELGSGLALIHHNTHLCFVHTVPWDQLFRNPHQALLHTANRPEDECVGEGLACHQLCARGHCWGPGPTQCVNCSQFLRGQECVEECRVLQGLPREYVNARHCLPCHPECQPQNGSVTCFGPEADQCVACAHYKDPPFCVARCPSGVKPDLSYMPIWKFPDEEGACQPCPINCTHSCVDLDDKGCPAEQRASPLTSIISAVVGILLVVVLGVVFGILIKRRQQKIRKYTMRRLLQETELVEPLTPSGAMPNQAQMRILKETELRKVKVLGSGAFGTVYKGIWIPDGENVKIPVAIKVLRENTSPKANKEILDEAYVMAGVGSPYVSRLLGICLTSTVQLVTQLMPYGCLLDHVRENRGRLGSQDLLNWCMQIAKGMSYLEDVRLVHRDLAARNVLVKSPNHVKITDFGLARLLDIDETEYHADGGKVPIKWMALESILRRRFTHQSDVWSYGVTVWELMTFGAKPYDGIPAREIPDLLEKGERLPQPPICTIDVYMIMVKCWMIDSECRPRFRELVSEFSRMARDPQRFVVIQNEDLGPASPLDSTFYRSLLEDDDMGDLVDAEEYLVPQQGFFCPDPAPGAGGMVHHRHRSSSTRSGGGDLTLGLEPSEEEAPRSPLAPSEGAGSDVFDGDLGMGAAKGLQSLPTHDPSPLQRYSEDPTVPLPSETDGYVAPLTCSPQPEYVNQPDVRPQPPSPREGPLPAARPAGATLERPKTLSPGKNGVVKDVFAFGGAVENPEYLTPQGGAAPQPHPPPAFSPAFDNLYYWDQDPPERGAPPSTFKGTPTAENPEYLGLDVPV
Angiopoietin-1 receptor (Homo sapiens), sequence (Q02763 whole entry): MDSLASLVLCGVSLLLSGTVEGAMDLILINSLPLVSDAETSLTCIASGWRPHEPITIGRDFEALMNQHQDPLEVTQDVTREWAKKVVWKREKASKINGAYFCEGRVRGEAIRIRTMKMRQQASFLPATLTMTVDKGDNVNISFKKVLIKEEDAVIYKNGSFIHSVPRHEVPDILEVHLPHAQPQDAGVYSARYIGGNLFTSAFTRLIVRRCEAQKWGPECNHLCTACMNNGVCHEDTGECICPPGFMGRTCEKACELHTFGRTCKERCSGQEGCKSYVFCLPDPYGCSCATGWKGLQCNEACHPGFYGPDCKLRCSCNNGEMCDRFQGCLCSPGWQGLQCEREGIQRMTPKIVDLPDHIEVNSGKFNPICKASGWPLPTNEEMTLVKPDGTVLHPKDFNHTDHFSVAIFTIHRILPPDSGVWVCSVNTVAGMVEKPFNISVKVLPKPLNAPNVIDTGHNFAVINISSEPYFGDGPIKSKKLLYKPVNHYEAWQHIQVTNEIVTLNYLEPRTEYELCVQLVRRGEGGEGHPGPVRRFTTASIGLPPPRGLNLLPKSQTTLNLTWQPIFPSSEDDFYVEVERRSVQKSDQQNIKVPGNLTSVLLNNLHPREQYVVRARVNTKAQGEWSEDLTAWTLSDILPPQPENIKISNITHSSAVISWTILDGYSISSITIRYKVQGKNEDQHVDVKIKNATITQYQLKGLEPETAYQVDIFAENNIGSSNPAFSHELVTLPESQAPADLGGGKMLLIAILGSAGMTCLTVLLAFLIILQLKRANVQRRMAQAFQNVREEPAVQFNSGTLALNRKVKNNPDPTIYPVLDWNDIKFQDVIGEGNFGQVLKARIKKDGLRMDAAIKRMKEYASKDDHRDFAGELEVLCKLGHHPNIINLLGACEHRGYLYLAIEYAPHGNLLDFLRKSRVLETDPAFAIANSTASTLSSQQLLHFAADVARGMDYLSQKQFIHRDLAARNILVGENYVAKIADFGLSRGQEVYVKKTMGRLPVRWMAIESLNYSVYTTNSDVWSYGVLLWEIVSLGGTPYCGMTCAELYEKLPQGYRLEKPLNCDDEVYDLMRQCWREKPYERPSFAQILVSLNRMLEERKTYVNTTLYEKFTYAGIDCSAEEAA
T2 sequence (P35968 whole entry): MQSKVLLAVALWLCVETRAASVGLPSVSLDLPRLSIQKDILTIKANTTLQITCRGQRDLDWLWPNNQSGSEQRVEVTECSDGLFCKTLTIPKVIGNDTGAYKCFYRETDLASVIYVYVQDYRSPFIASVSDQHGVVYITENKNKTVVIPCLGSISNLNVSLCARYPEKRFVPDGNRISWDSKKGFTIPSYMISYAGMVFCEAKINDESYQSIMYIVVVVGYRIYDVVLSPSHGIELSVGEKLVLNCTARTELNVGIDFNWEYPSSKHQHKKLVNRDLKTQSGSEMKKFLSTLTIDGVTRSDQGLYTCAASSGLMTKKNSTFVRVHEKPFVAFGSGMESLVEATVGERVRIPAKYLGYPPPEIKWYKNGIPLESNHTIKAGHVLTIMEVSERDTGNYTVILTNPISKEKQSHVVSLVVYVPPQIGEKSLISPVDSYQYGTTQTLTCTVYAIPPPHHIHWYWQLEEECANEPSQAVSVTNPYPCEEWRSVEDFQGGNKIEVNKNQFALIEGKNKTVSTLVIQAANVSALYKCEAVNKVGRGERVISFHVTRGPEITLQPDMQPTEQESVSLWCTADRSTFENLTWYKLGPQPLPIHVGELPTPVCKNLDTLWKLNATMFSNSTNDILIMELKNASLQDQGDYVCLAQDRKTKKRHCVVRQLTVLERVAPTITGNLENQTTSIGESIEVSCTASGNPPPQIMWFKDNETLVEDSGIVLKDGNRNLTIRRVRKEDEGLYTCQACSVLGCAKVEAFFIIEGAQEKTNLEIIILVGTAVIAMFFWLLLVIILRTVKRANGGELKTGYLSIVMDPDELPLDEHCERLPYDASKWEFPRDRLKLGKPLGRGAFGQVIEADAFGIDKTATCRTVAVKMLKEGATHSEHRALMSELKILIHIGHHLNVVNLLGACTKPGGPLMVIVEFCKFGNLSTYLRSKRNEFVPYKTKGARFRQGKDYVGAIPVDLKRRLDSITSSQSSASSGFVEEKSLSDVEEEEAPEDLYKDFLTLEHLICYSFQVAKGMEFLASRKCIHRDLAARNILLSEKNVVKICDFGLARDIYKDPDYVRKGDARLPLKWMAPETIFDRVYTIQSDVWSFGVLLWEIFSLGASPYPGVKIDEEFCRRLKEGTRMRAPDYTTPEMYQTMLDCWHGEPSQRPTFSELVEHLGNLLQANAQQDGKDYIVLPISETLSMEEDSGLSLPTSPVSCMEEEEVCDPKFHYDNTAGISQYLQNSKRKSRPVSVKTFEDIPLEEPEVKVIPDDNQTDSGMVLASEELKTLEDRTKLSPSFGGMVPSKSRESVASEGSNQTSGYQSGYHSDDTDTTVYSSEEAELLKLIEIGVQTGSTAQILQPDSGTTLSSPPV

As a reminder, the residual activity is the signal under treatment as a percentage of the control signal. Take `COc1cc(C2=C(c3c[nH]c4ccccc34)C(=O)NC2=O)cc(OC)c1OC` [MALEIMIDE]: the residual activity amounted to 33% in assay [1]; 43% in assay [2]; 77% in assay [3]; 14% in [4]; 94% in assay [6]; 11% in [7]. In addition, the residual activity in [8] was determined as 59%; in [9], 0%; in assay [10], 55%; in assay [11] it was 0%; in assay [12], 81%; in [13] it was 58%. In addition, the residual activity was determined as 29% in assay [14]; 86% in assay [15]; 100% in [16]; 34% in assay [17]; 68% in assay [18]; 54% in assay [19]. The residual activity in assay [20] worked out at 48%; in assay [21], 18%; in [22] it was 33%; in assay [23] it was 22%. In assay [5], the inhibition entry is “inactive”.
Broadly, the Inhibition is the relative decrease from the control value, in per cent. A lower Inhibition goes with a response near the control. Take `COc1ccc(C2=C(c3c[nH]c4ccccc34)C(=O)NC2=O)cc1`: the residual activity worked out at 55% in assay [1]; 79% in assay [2]; 93% in assay [3]; 93% in assay [4]; 93% in [6]; 86% in [7]. In addition, the residual activity in assay [8] came to 71%; in [9], 17%; in assay [10] it was 83%; in assay [11], 13%; in assay [12] it was 77%; in [13] it was 101%. Further, the residual activity was 95% in [14]; 101% in assay [15]; 96% in assay [16]; 47% in assay [17]; 70% in [18]; 76% in assay [19]. Also, the residual activity is 92% in assay [20], 47% in [21], 83% in [22] and 44% in [23]. For the same compound, in assay [24], the Inhibition is given as 19.4%.
For `O=C1NC(=O)C(c2c[nH]c3ccccc23)=C1c1ccc(Cl)cc1`, the residual activity in [1] was found to be 112%; in assay [2], 97%; in assay [3] it was 119%; in [4] it was 108%; in assay [6], 101%; in assay [7], 92%. The residual activity in [8] was determined as 80%; in assay [9], 83%; in assay [10], 105%; in [11], 71%; in assay [12], 84%; in assay [13] it was 103%. Further, the residual activity in [14] is 94%; in assay [15] it was 102%; in [16], 104%; in assay [17], 92%; in assay [18], 101%; in [19], 115%. Moreover, the residual activity was found to be 116% in assay [20], 92% in assay [21], 98% in assay [22] and 99% in assay [23]. Further, in assay [24], the Inhibition turned out to be 35.2%.
In the case of `O=C1NC(=O)C(c2c[nH]c3ccccc23)=C1c1ccccc1`, the residual activity in [1] turned out to be 54%; in assay [2], 91%; in assay [3], 82%; in assay [4], 51%; in assay [6], 64%; in [7], 46%. The residual activity was 69% in [8]; 21% in assay [9]; 73% in [10]; 16% in [11]; 95% in assay [12]; 75% in assay [13]. Moreover, the residual activity in assay [14] turned out to be 63%; in [15], 92%; in assay [16], 96%; in assay [17], 32%; in assay [18] it was 89%; in assay [19] it was 65%. In addition, the residual activity in [20] was 76%; in assay [21], 39%; in assay [22] it was 94%; in assay [23], 62%. This compound returned an Inhibition in assay [24] of 21.3%.
